Calls of active or inactive are those of the source. The calls are words filed in the database; no cut-off is given here.
How the values were obtained:
Diaporthe ampelina [1] = assay: Antifungal activity against Diaporthe ampelina assessed as growth inhibition at 30 uM after 120 hr by microplate photometric analysis; format: functional, organism-based
In short: (§1)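 P. viticola was isolated from grape, and its conidia were harvested from 7–10-day PDA cultures, filtered and adjusted photometrically to 1.0 × 10^6/mL. Growth was run in RPMI broth buffered with 0.165 M MOPS (pH 7) at final 30, 100 or 300 µM (120 mM stocks in 95% ethanol), with duplicate wells, at 24 ± 2 °C under a 12-h photoperiod. A620 was read at 120 h and expressed relative to untreated conidia controls.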

[2] = system: Colletotrichum gloeosporioides; assay: Antifungal activity against Colletotrichum gloeosporioides assessed as growth inhibition at 100 uM after 48 hr by microplate photometric analysis; format: functional; conditions: read-out: GI
In short: (§2)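 96-well broth microdilution on conidia from 7–10-day PDA cultures of isolates from strawberry, grape or orchid. Conidia were in RPMI buffered with 0.165 M MOPS (pH 7). Ethanol stocks were diluted to final 30, 100 and 300 µM, with duplicate wells and compound-only blanks. Plates were incubated at 24 ± 2 °C under a 12-h photoperiod and read at A620 after 48 h. Results are % change versus untreated conidia controls, split-plot design run twice (n = 4).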

Phomopsis obscurans [3] = assay: Antifungal activity against Phomopsis obscurans assessed as growth inhibition at 30 uM after 120 hr by microplate photometric analysis; format: functional; conditions: Paraphomopsis obscurans, read-out: GI
In short: (§3)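 Phomopsis conidia, from strawberry or grape isolates grown 7–10 days on PDA, were tested in RPMI/0.165 M MOPS (pH 7) microtiter wells. Ethanol stocks were diluted to final 30, 100 and 300 µM, with duplicate wells and compound-only blanks. Incubation was at 24 ± 2 °C under a 12-h photoperiod, with A620 read at 120 h because germination is slow. Results are % change versus untreated conidia controls, run twice in time (n = 4).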

Colletotrichum fragariae [4] = assay: Antifungal activity against Colletotrichum fragariae assessed as growth inhibition at 30 to 300 uM after 48 hr by microplate photometric analysis; format: functional; in short: as §2
Colletotrichum acutatum [5] = assay: Antifungal activity against Colletotrichum acutatum assessed as growth inhibition at 300 uM after 48 hr by microplate photometric analysis; format: functional; conditions: read-out: GI; in short: as §2
Botrytis cinerea [6] = assay: Antifungal activity against Botryotinia fuckeliana assessed as growth inhibition at 30 to 300 uM after 48 hr by microplate photometric analysis; format: functional, organism-based; in short: as §2
Fusarium oxysporum [7] = assay: Antifungal activity against Fusarium oxysporum assessed as growth inhibition at 300 uM after 48 hr by microplate photometric analysis; format: functional; conditions: read-out: GI; in short: as §2
Botrytis cinerea [8] = assay: Stimulation of Botryotinia fuckeliana growth at 30 uM after 48 hr by microplate photometric analysis; format: functional, organism-based
In short: (§4)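 Conidia came from 7–10-day PDA cultures (24 ± 2 °C, 12-h photoperiod) and were filtered and adjusted photometrically to 1.0 × 10^6/mL. B. cinerea was isolated from grape, C. gloeosporioides from strawberry and F. oxysporum from orchid. Growth was run in MOPS-buffered RPMI (0.165 M, pH 7) at final 30, 100 or 300 µM from 120 mM ethanol stocks, with duplicate wells, and read as A620 at 48 h. Results are % of untreated growth.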

Phomopsis obscurans [9] = assay: Antifungal activity against Phomopsis obscurans assessed as growth inhibition at 300 uM after 120 hr by microplate photometric analysis; format: functional; conditions: Paraphomopsis obscurans; for inhibition of growth at 300 µM: read-out: GI; in short: as §3
Phomopsis obscurans [10] = assay: Antifungal activity against Phomopsis obscurans assessed as growth inhibition at 100 uM after 120 hr by microplate photometric analysis; format: functional; conditions: Paraphomopsis obscurans, read-out: GI; in short: as §3
Botrytis cinerea [11] = assay: Antifungal activity against Botryotinia fuckeliana assessed as growth inhibition at 300 uM after 48 hr by microplate photometric analysis; format: functional, organism-based; in short: as §4
Botrytis cinerea [12] = assay: Stimulation of Botryotinia fuckeliana growth at 30 to 300 uM after 48 hr by microplate photometric analysis; format: functional, organism-based; in short: as §2
Phomopsis obscurans [13] = assay: Stimulation of Phomopsis obscurans growth at 30 to 300 uM after 120 hr by microplate photometric analysis; format: functional, organism-based; conditions: Paraphomopsis obscurans; in short: as §3
[14] = system: Colletotrichum gloeosporioides; assay: Stimulation of Colletotrichum gloeosporioides growth at 30 to 300 uM after 48 hr by microplate photometric analysis; format: functional, organism-based; in short: as §4
Colletotrichum acutatum [15] = assay: Stimulation of Colletotrichum acutatum growth at 30 uM after 48 hr by microplate photometric analysis; format: functional; in short: as §2
Diaporthe ampelina [16] = assay: Stimulation of Diaporthe ampelina growth at 30 to 300 uM after 120 hr by microplate photometric analysis; format: functional, organism-based; in short: as §1
Diaporthe ampelina [17] = assay: Antifungal activity against Diaporthe ampelina assessed as growth inhibition at 300 uM after 120 hr by microplate photometric analysis; format: functional; conditions: read-out: GI; in short: as §3
[18] = system: Colletotrichum gloeosporioides; assay: Antifungal activity against Colletotrichum gloeosporioides assessed as growth inhibition at 300 uM after 48 hr by microplate photometric analysis; format: functional; conditions: read-out: GI; in short: as §2
Phomopsis obscurans [19] = assay: Antifungal activity against Phomopsis obscurans assessed as growth inhibition at 30 to 300 uM after 120 hr by microplate photometric analysis; format: functional, organism-based; conditions: Paraphomopsis obscurans; in short: as §3
Fusarium solani = assay: Fungistatic activity against Fusarium solani assessed as growth inhibition; format: functional, organism-based
Diaporthe ampelina [20] = assay: Antifungal activity against Diaporthe ampelina assessed as growth inhibition at 30 to 300 uM after 120 hr by microplate photometric analysis; format: functional, organism-based; in short: as §3
Fusarium oxysporum [21] = assay: Stimulation of Fusarium oxysporum growth at 30 uM after 48 hr by microplate photometric analysis; format: functional, organism-based; in short: as §4
Colletotrichum fragariae [22] = assay: Antifungal activity against Colletotrichum fragariae assessed as growth inhibition at 300 uM after 48 hr by microplate photometric analysis; format: functional; conditions: read-out: GI; in short: as §2

Compound: Cn1c(CCCCCCc2ccc3c(c2)OCO3)cc(=O)c2ccccc21
- growth inhibition (GI) (Diaporthe ampelina [1]): Active
- inhibition of growth at 100 µM [2]: 67.7%
- inhibition of growth at 30 µM (Phomopsis obscurans [3]): 100%
- growth inhibition (GI) (Colletotrichum fragariae [4]): Active
- inhibition of growth at 300 µM (Colletotrichum acutatum [5]): 57%
- growth inhibition (GI) (Botrytis cinerea [6]): Active

Compound: CCCCCCCCCc1cc(=O)c2ccccc2[nH]1
- inhibition of growth at 300 µM (Fusarium oxysporum [7]): 37%
- Activity (Botrytis cinerea [8]): Active
- growth inhibition (GI) (Diaporthe ampelina [1]): Active
- growth inhibition (GI) (Phomopsis obscurans [9]): inactive
- inhibition of growth at 100 µM (Phomopsis obscurans [10]): 100%
- growth inhibition (GI) (Colletotrichum fragariae [4]): Active
- inhibition of growth at 300 µM (Colletotrichum acutatum [5]): 50%

Compound: O=c1cc(CCCCc2ccc3c(c2)OCO3)[nH]c2ccccc12
- growth inhibition (GI) (Botrytis cinerea [11]): Active
- growth inhibition (GI) (Diaporthe ampelina [1]): Active
- inhibition of growth at 30 µM (Phomopsis obscurans [3]): 100%

Compound: O=c1cc(O)c2ccccc2o1 [4-HYDROXYCOUMARINS]
- Activity (Botrytis cinerea [12]): Active
- Activity (Phomopsis obscurans [13]): Active
- Activity [14]: Active
- Activity (Colletotrichum acutatum [15]): 15%
- Activity (Diaporthe ampelina [16]): Active

Compound: CCCCNC(=O)n1c(NC(=O)OC)nc2ccccc21 [BENOMYL]
- inhibition of growth at 300 µM (Fusarium oxysporum [7]): 77%
- inhibition of growth at 300 µM (Diaporthe ampelina [17]): 57%
- inhibition of growth at 300 µM [18]: 66%
- growth inhibition (GI) (Phomopsis obscurans [19]): Active
- growth inhibition (GI) (Colletotrichum fragariae [4]): 76%
- inhibition of growth at 300 µM (Colletotrichum acutatum [5]): 33%
- growth inhibition (GI) (Botrytis cinerea [6]): Active

Compound: COc1c2ccoc2cc2oc(=O)ccc12 [BERGAPTEN]
- IC50 (Fusarium solani): 27.7 µM
- Activity [14]: Active
- Activity (Colletotrichum acutatum [15]): 15%
- inhibition of growth at 30 µM (Phomopsis obscurans [3]): 80%
- growth inhibition (GI) (Diaporthe ampelina [20]): Active

Compound: O=C1C2CC=CCC2C(=O)N1SC(Cl)(Cl)Cl (configuration not stated) [CAPTAN]
- inhibition of growth at 300 µM (Fusarium oxysporum [7]): 100%
- growth inhibition (GI) (Diaporthe ampelina [20]): Active
- growth inhibition (GI) (Phomopsis obscurans [19]): Active

Compound: Cn1c(-c2ccc3c(c2)OCO3)cc(=O)c2ccccc21 [GRAVEOLINE]
- inhibition of growth at 300 µM (Fusarium oxysporum [7]): 44%
- Activity (Botrytis cinerea [8]): Active
- inhibition of growth at 100 µM (Phomopsis obscurans [10]): 100%
- Activity (Diaporthe ampelina [16]): Active
- growth inhibition (GI) (Colletotrichum fragariae [4]): Active

Compound: COc1ccc2ccc(=O)oc2c1 [HERNIARIN]
- growth inhibition (GI) (Botrytis cinerea [11]): Active
- Activity (Fusarium oxysporum [21]): Active
- Activity [14]: Active
- Activity (Botrytis cinerea [8]): Active
- Activity (Colletotrichum acutatum [15]): 15%
- inhibition of growth at 300 µM (Colletotrichum fragariae [22]): 21%
- Activity (Diaporthe ampelina [16]): Active

Compound: COc1cc2nc3occc3c(OC)c2cc1OC [KOKUSAGININE]
- inhibition of growth at 300 µM [18]: 50%
- growth inhibition (GI) (Diaporthe ampelina [1]): Active
- inhibition of growth at 300 µM (Phomopsis obscurans [9]): 100%
- inhibition of growth at 30 µM (Phomopsis obscurans [3]): 80%
- growth inhibition (GI) (Colletotrichum fragariae [4]): Active

Compound: COc1c2occc2cc2ccc(=O)oc12 [METHOXSALEN]
- inhibition of growth at 300 µM (Fusarium oxysporum [7]): 50%
- growth inhibition (GI) (Botrytis cinerea [11]): Active
- IC50 (Fusarium solani): 125 µM
- Activity [14]: Active
- Activity (Colletotrichum acutatum [15]): 15%
- inhibition of growth at 300 µM (Phomopsis obscurans [9]): 100%
- inhibition of growth at 300 µM (Colletotrichum fragariae [22]): 29%
- inhibition of growth at 30 µM (Phomopsis obscurans [3]): 80%
- growth inhibition (GI) (Diaporthe ampelina [20]): Active

Compound: O=c1ccc2ccc(O)cc2o1 [UMBELLIFERONE]
- Activity (Botrytis cinerea [12]): Active
- Activity (Phomopsis obscurans [13]): Active
- Activity [14]: Active
- Activity (Colletotrichum acutatum [15]): 15%
- Activity (Diaporthe ampelina [16]): Active

Reference: ChEMBL document CHEMBL3044619, “Natural fungicides from Ruta graveolens L. leaves, including a new quinolone alkaloid” (J Agric Food Chem, 2003)
